{"source": "paper PMC12239663", "about": "(Journal of the American Chemical Society, 2024)", "key": {"[1]": {"experiment": "Stability in aqueous buffer", "assay_type": "physicochemical"}, "SgvP-RhFRed": {"tested_on": "SgvP-RhFRed", "experiment": "Enzymatic reaction with SgvP-RhFRed chimera", "assay_type": "biochemical, Streptomyces griseoviridis", "conditions": "NADP+, Opt13 for NADPH regeneration; without TCEP; LC-MS"}, "FNS2": {"tested_on": "FNS2", "experiment": "Activity of homolog P450-RhFRed chimera FNS2", "assay_type": "biochemical", "conditions": "cell lysates, range of conditions"}, "SgvP [2]": {"target": "T1, SgvP (Streptomyces griseoviridis, UniProt R9USI6)", "assay_type": "biochemical", "conditions": "Fdx/Fdr, Opt13, NADP+, TCEP, no apparent intermediates detected", "in_short": "(§1)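 Reactions were run under standard conditions, with a control reaction lacking P450. Peaks containing m/z 496 and m/z 512 were taken as singly- and doubly-oxidized by-products.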"}, "YY64": {"tested_on": "YY64", "experiment": "Activity of homolog P450-RhFRed chimera YY64", "assay_type": "biochemical", "conditions": "cell lysates, range of conditions"}, "SgvP L337F": {"tested_on": "SgvP L337F", "experiment": "Enzymatic reaction with SgvP mutant L337F", "assay_type": "biochemical, Streptomyces griseoviridis", "conditions": "substrate 2; same reaction conditions as wild-type SgvP", "in_short": "as §1"}, "SgvP P237T": {"tested_on": "SgvP P237T", "experiment": "Enzymatic reaction with SgvP mutant P237T", "assay_type": "biochemical, Streptomyces griseoviridis", "conditions": "substrate 2; same reaction conditions as wild-type SgvP"}, "[3]": {"experiment": "Behavior toward chemical oxidants", "assay_type": "physicochemical"}, "NK82": {"tested_on": "NK82", "experiment": "Activity of homolog P450-RhFRed chimera NK82", "assay_type": "biochemical", "conditions": "cell lysates, range of conditions"}, "[4]": {"experiment": "Stability under air at ambient temperature", "assay_type": "physicochemical", "conditions": "two weeks"}, "SgvP mutants": {"tested_on": "SgvP mutants", "experiment": "LC-MS by-product analysis of reactions with SgvP mutants", "assay_type": "biochemical, Streptomyces griseoviridis", "conditions": "singly- (m/z = 496) and doubly-oxidized (m/z = 512) by-products, substrate 2", "in_short": "as §1"}, "SgvP [5]": {"target": "T1, SgvP", "experiment": "Type I binding spectra, titration of SgvP with 2"}, "SgvP [6]": {"target": "T1, SgvP", "experiment": "In vitro reconstitution of C–S bond formation, SgvP with CamB/CamA", "assay_type": "biochemical", "conditions": "CamB/CamA as redox partners, relative to Fdx/Fdr"}, "[7]": {"tested_on": "SgvP P237T with A238 mutated to threonine", "experiment": "Enzymatic reaction with SgvP double mutant P237T, A238 to threonine", "assay_type": "biochemical, Streptomyces griseoviridis", "conditions": "substrate 2; P237T activity partially rescued by mutating A238 to threonine"}}, "note": "Where two headings read alike, the source gives them in different places."}
{"substance": "pre-griseoviridin [compound 2]", "values": [{"measurement": "disulfide formation with TCEP", "setting": "[1]; TCEP added to the reaction mixture as a reductant", "value": "disulfide formation was effectively prevented"}, {"measurement": "product in absence of SgvP-RhFRed or in buffer and co-solvent alone", "setting": "[1]; aqueous conditions, exposure to oxygen, no TCEP, LC-MS", "value": "disulfide as the only product"}, {"measurement": "product of incubation with SgvP-RhFRed", "setting": "SgvP-RhFRed", "value": "yielded only disulfide"}, {"measurement": "activity of homolog chimera with 2", "setting": "FNS2", "value": "none of the homologs exhibited any activity"}, {"measurement": "conversion to griseoviridin (1)", "setting": "SgvP [2]", "value": "nearly full conversion to griseoviridin (1) in approximately three hours"}, {"measurement": "activity of homolog chimera with 2", "setting": "YY64", "value": "none of the homologs exhibited any activity"}, {"measurement": "activity relative to wild-type enzyme", "setting": "SgvP L337F", "value": "comparable – if not slightly enhanced – activity to the wild-type enzyme"}, {"measurement": "NMR yield of griseoviridin", "setting": "SgvP P237T", "value": 7, "unit": "%"}, {"measurement": "production of 1 with chemical oxidants", "setting": "[3]; mCPBA or basic H2O2", "value": "we did not observe the production of 1"}, {"measurement": "outcome of treatment with mCPBA", "setting": "[3]; mCPBA, crude NMR, sulfinic and sulfonic acids of 2 tentatively detected by LC-MS", "value": "intractable mixture"}, {"measurement": "outcome of treatment with basic H2O2", "setting": "[3]; series of basic hydrogen peroxide conditions", "value": "ester hydrolysis, S-oxidation, or broad degradation"}, {"measurement": "activity of homolog chimera with 2", "setting": "NK82", "value": "none of the homologs exhibited any activity"}, {"measurement": "stability: degradation", "setting": "[4]", "value": "remarkably stable, with no discernable degradation even after two weeks"}, {"measurement": "by-products formed", "setting": "SgvP mutants", "value": "several oxidized by-products had formed"}, {"measurement": "binding spectrum type", "setting": "SgvP [5]; SgvP incubated with various concentrations of 2", "value": "characteristic type I binding spectrum"}, {"measurement": "Kd relative to that of TleB (fold lower)", "setting": "SgvP [5]; SgvP–2 Kd lower than TleB Kd", "value": 2.5, "unit": "fold"}, {"measurement": "Kd relative to that of PtmO5", "setting": "SgvP [5]; SgvP–2 Kd vs PtmO5 Kd", "value": "one order of magnitude higher"}, {"measurement": "λmax after shift on binding of 2", "setting": "SgvP [5]; type I binding spectrum, λmax shifted from 421 nm", "value": 386, "unit": "nm"}, {"measurement": "conversion to griseoviridin (1)", "setting": "SgvP [6]", "value": "Analogous results"}, {"measurement": "NMR yield of griseoviridin", "setting": "[7]", "value": 25, "unit": "%"}]}
